Tested on: MS2 coat protein
Test: apparent Kd, MS2 coat protein; higher = weaker binding; RNA-MaP array; FMN 200 µM where present
How it was run: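 Binding was read on Illumina sequencing-chip clusters where stalled E. coli RNA polymerase had transcribed each design. A titration of SNAP-549-labelled MS2 coat protein began at 0.7 or 1.5 nM and doubled to 3 µM, once without ligand and once with constant ligand, in 100 mM Tris-HCl pH 7.5, 80 mM KCl, 4 mM MgCl2, BSA, DTT, yeast tRNA and Tween-20. The apparent Kd is the median of filtered per-cluster binding-curve fits, based on green signal normalised to red-channel RNA signal and control-cluster median Fmax.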

[1] = designed as: ON switch for flavin mononucleotide, no ligand
[2] = ligand present: flavin mononucleotide, designed as: ON switch for flavin mononucleotide
[3] = designed as: OFF switch for flavin mononucleotide, no ligand
[4] = ligand present: flavin mononucleotide, designed as: OFF switch for flavin mononucleotide

Row | Sequence | apparent Kd [1] [nM] | apparent Kd [2] [nM] | apparent Kd [3] [nM] | apparent Kd [4] [nM]
1 | CAUGUCCUCACAGGAUAUGCAAUGUAUUUCAUUGCAGAAGGGUGAACACAUGAGGAUCACCCAUGUGGACAUGAUAUAUUUAAU | 521 | 69.5 |  | 
2 | UAUUCACAUGAGGAUCACCCAUGUAGAAGGCCGAGCCUGGCCACGGUUACACGCCGUGGAGAGCCGGAGGAUAUACAGCUGGUG |  |  | 111 | 30.9
3 | GUGCUCGUGUGAGGAUAUGCUGCCGGGUCGGCUGCAGAAGGUACUAUUAUACAUGAGGAUCACCCAUGUCGCUUUUCUCCGGUG | 45.6 | 44.9 |  | 
4 | GUCAGCUCGUGAGGAUAUACAACACUGCUUCGGCAGUGUAUUAAGAUCACAUGAGGAUCACCCAUGUAGAAGGCACGAGCUGAG |  |  | 13 | 200
5 | UUAGCGUAAGUAAGGAUAUGCUGGUCGAAAGACCAGCAGAAGGUACAUGAGGAUCACCCAUGUUGAGUUGUUGC |  |  | 20 | 24.3
6 | ACGAAACAUGAGGAUCACCCAUGUGAGGAUAUGUAAAUACUAGACAAAUAACAGAAAAACAGAAGGCACUCAGA |  |  | 24.3 | 22
7 | GUAACGCUUGACAUGAGGAUCACCCAUGUUAGAUUGUUAUGUCAGGAUAUAGUCUAGAAACUAGACUAGAAGGGAUAUGUUGCU | 59.3 | 29 |  | 
8 | UUUUUAUUUAUAGGAUAUGGAAACAUGAGGAUCACCCAUGUAUGAUAAGAUAAAUUAUGAUAUGGCCAGAAGGAUAUUAUUUUU | 31 | 34.8 |  | 
9 | GACUUGCAGCUAGGAUAUGGGCGAUCACAUGAGGAUCACCCAUGUCAACAUCAAAACAAGAUUAACCAGAAGGAGCCGCGGGCU | 17.3 | 63.9 |  | 
10 | GUGUACAGAGGAUAUAUAUGAGCUAGGAAACUAGCAAACUCACAUGAGGAUCACCCAUGUAGAAGGCUGUACAC |  |  | 29.4 | 156
11 | UCUAGACAUGAGGAUCACCCAUGUGAGGAUAUGAUGCGAUCGUCGAAAGACGAUAGCAUCAGAAGGCACAUAUG |  |  | 154 | 469
12 | AGCGGAUAACAGUAGGAUAUGGCCAACGCCACAUGAGGAUCACCCAUGUCGUACCGGCACCUGGACUAGAAGGACUGCCUCCCGC | 30.8 | 14.5 |  | 
13 | CUCAAACAUGAGGAUCACCCAUGUGUUGUCGUGGGAGGAUAUCCCGGUUCGGUGGCGUCGGGAGAAGGCCUAUGUC | 68 | 35 |  | 
14 | AGCUAGUCAGGAUAUACGAAAAUGUCAGAAGCUGAGAAGGGACAUGAGGAUCACCCAUGUAGAAGGGACUAGCA |  |  | 57.5 | 299
15 | AGAUAGAUAGCGAUAUGAUCGAGAGAUCAUGUCGCUAAAUUUAGAAGGACAUGAGGAUCACCCAUGUAGGAUAUGGGUAUAGAA | 404 | 149 |  | 
16 | AGUGUCAUCGAGAAGGACACGGACAUGAGGAUCACCCAUGUUCCAUGUUGUAGGAUAUCGAUGAUACAGCUACGUUUCGUAGCA | 5.01 | 4.5 |  | 
17 | AAAUUCAGAGGAUAUGCGCAUAGAUAAGACUUUGUUUCUUAACAUGAGGAUCACCCAUGUAGAAGGCUGUACCC |  |  | 17.9 | 20.1
18 | UUGUUAUAUGUAGGAUAUGCAUAUUAUUAUUAUGCAGAAGGACAUGAGGAUCACCCAUGUAUAUUGUUGUUAUAUAUUAUAUAU |  |  | 24 | 28.4
19 | GGUGGUUGAGGAUAUACGAACAUGUCGCCAGAUGUCAUGGUACAUGAGGAUCACCCAUGUAGAAGGUGGUUGUC |  |  | 357 | 576
20 | GUAGCAUACCGAGGAUAUUCAUACCGGAAACGGACAUGAGGAUCACCCAUGUUACGAAAGUAUUGGGAGAAGGCGGAAUGCUAC | 135 | 22.6 |  | 
21 | UCCUAACAUGAGGAUCACCCAUGUGAGGAUAUGAUACUAUGUACUUCGGUACAUAGUAUCAGAAGGCACAUCCU |  |  | 19.1 | 26
22 | UCCACUGCUGAGAAGGGAUCCGUGUGGUUCGAAUCAGGAUAUCGAUACAGUGCAGCAUGAGGACAUGAGGAUCACCCAUGUAUC | 13.2 | 11.3 |  | 
23 | AGUGUGAGGCAGGAUAUGCUAUAUGUUCGUAAUGCAGAAGGGUCUACAUGAGGAUCACCCAUGUGUGCGGUUGA |  |  | 183 | 523
24 | AACCUAUUACAGAAGGCCAGCUACAUGAGGAUCACCCAUGUCGAGUCAUGGAGGAUAUGUAGUAAUUUACUCGCGGAUGAGUAA | 23.8 | 5.35 |  | 

Row | Sequence | apparent Kd [1] [nM] | apparent Kd [2] [nM] | apparent Kd [3] [nM] | apparent Kd [4] [nM]
25 | GCUGGACGAGGAUAUGCAAUCGUGCUUCGGCACGUAAGAUCACAUGAGGAUCACCCAUGUAGAAGGUGUCCAGC |  |  | 17.9 | 30.2
26 | AAAACACAUGAGGAUCACCCAUGUGAGGAUAUCGUGCAGUAGACGAAAGUCUACUGCACGAGAAGGCACAAGGA |  |  | 49 | 81.3
27 | UUAUUUUUACAGAAGGUUUAAUAAUAUGUAUGAGAAGGAUAUGUAACAUGAGGAUCACCCAUGUUUCGUCUAUAUGAGGAUCAU |  |  | 6.77 | 7.22
28 | AGUCUCACUGAAGGAUAUGCAGGGUUUCAAGGGUUUCCUGCGACAUGAGGAUCACCCAUGUAAAUGCAGAAGGUCAGGACCCAA |  |  | 6.63 | 32.8
29 | GGGUACUAGGGAGGAUAUGGGAAGAUACAUGAGGAUCACCCAUGUUUAAGAAUGCCGAGAGGCAACUAGAAGGCCCUAGUACCU | 428 | 19.7 |  | 
30 | AAAAAGUCAGGAUAUACGAAAAAAAAAAAAAAAAAAAAAAAGUAGAAGGGACAUGAGGAUCACCCAUGUAAAAA |  |  | 78.2 | 58.8
31 | AAGUAGGUAGGAUAUACAUGGAUAUACAUUCAUGUGGACCUACAUGAGGAUCACCCAUGUAGAAGGACCUAAUA |  |  | 43.2 | 41.6
32 | UAUUAAUGCAAGGAUAUGCUAUUAAUUUAUUUUGCAGAAGGUGCAACAUGAGGAUCACCCAUGUUGGAGGGUAU |  |  | 22 | 34.3
33 | CCUGCACAUGAGGAUCACCCAUGUCAGGAUAUCUCGCCGUCGGCUUGCCGACGGUAUUAGAGAAGGGACACGGG |  |  | 29.3 | 26
34 | CGGUCGAAGUAAGGAUAUCGACUGGAUAACAGUCGAGAAGGUACAUGAGGAUCACCCAUGUAAUCCUAUAAUAAAUAACGACCG |  |  | 12.1 | 15.5
35 | UCGAAACAGACAGGAUAUGCAGGGAGGUGCCGGUACAUGAGGAUCACCCAUGUAGAAGGGUCUCGAGUUGAACUUCAGUCAAAG |  |  | 9.61 | 19.5
36 | AGCUGGUGACAGCAUCGAGCUAAACAUGAGGAUCACCCAUGUAGAAGGCUGUACGGUUACCGUACAGAGGAUAUACAUAGCUCG |  |  | 6.11 | 6.3
37 | AGCUACGUUUCGUAGCAGCUAGGUGAGGAUAUUAAAAUUUUCACAUGAGGAUCACCCAUGUAUGUGAAGAAGGCGCCUAGAAAG | 53.7 | 7.76 |  | 
38 | AACAAGUCAGGAUAUGUUAAAGGUUACGAAAGGGAUAAAGGGCAGAAGGGACAUGAGGAUCACCCAUGUAAUAA |  |  | 58 | 50.2
39 | AUGACCUCAGUCAGGAUAUCGGCGCGGUGACGACUCGAGAAGGGACAUGAGGAUCACCCAUGUCUCGAUUAUAG |  |  | 15.4 | 22.2
40 | GCACGACAUGUAGGAUAUCGAGCGCCGAGCGCUCGAGAAGGACAUGAGGAUCACCCAUGUAUUCUGAGUGAGCGAGGUCGUGCA |  |  | 45.7 | 393
41 | UUGGCAUCGUAGAAGGGUGACAUGAGGAUCACCCAUGUGAUGAUAUUUCUCGAGAUAUGUUGUCCAUAGGAUAUACGAGCGAAC | 80.9 | 18.4 |  | 
42 | AAUUUACAGCUAGGAUAUACAUGAGGAUCACCCAUGUAAUGAUUGGAUCUUAUGAUCGUAUCAGUGUAGAAGGAGCAAAUAAGA |  |  | 13.4 | 28.4
43 | GAUUACAAGUAAGGAUAUGUAUAUGAAACAUAUACAGAAGGUACAUGAGGAUCACCCAUGUUCUUGCAGCGCGAAUAUGUAAUC |  |  | 17.1 | 21.1
44 | AAGGGUAGGCAGGAUAUCCAGGUCGACACCGCGGGAGAAGGGCUUACAUGAGGAUCACCCAUGUAGGGUGCGAU |  |  | 177 | 129
45 | CCUCUACAUGAGGAUCACCCAUGUGAGGAUAUGCGAGGCGCGCUCGAUGAGCGCGCCGGUAGAAGGCAUGUGGU |  |  | 23.2 | 49.9
46 | UUCGGGAACUCUAUGGGCCGCUACAUGAGGAUCACCCAUGUGCAGGAUAUAGGUGUCACUACCGCCUAGAAGGGCACAGAAAGA |  |  | 41.4 | 58.6
47 | UAAAUGUGAGGAUAUUCGUUGAACUCGGAGACGAGUUUAACGGAGAAGGCACAUGAGGAUCACCCAUGUUCCUU |  |  | 20.4 | 211
48 | GAGUUACAUGAGGAUCACCCAUGUUGUUUUGGAUAAGGAUAUAUGGUAGGAAGAGGAAUGAUAGAAGGUAUUAGGG | 29.9 | 28.3 |  | 

Reference: the EternaBench riboswitch data
